ChEMBL document CHEMBL1150160, “New scalarane class sesterterpenes from an Indonesian sponge, Phyllospongia sp” (2002)

The compounds below were run on KB (assay: Cytotoxicity against human KB cells at 10 ug/mL).
Format: functional
How it was run: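 KB cell growth was measured in the presence of test material at 10 μg/mL. Values are given as percent inhibition of growth.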
With `CC[C@@]1(C)CCC[C@]2(C)[C@H]3C[C@H](OC(C)=O)[C@]4(C)[C@@H](C=O)[C@H](C(C)=O)[C@@H](O)C[C@H]4[C@]3(C)CC[C@@H]12` the inhibition at 10 µg/mL was 30%.
`CC(=O)O[C@H]1C[C@H]2[C@@](C)(CC[C@H]3C(C)(C)CCC[C@]23C)[C@@H]2C[C@H](O)[C@@H](C(C)=O)C[C@]21C` was tested, and the inhibition at 10 µg/mL was 30%.
With `CC(=O)O[C@H]1C[C@@H]2[C@@]3(C)CCCC(C)(C)[C@@H]3CC[C@@]2(C)[C@@H]2C[C@H](O)[C@@H]3[C@H]([C@H](O)O[C@H]3C)[C@@]12C` the inhibition at 10 µg/mL was 30%.
In the case of `CC(=O)O[C@@H]1O[C@@H](C)[C@H]2[C@H]1[C@@]1(C)[C@@H](OC(C)=O)C[C@@H]3[C@@]4(C)CCCC(C)(C)[C@@H]4CC[C@@]3(C)[C@@H]1C[C@@H]2OC(C)=O`, the inhibition at 10 µg/mL is reported as 30%.
With `CO[C@@H]1O[C@](C)(OC)[C@H]2[C@H]1[C@@]1(C)[C@@H](OC(C)=O)C[C@@H]3[C@@]4(C)CCCC(C)(C)[C@@H]4CC[C@@]3(C)[C@@H]1C[C@@H]2O` the inhibition at 10 µg/mL was 30%.
In the case of `CC[C@@]1(C)CCC[C@]2(C)[C@H]3C[C@H](OC(C)=O)[C@]4(C)C[C@H](C(C)=O)[C@@H](O)C[C@H]4[C@]3(C)CC[C@@H]12`, the inhibition at 10 µg/mL is reported as 30%.
Work on `CC(=O)O[C@H]1C[C@@H]2[C@@]3(C)CCCC(C)(C)[C@@H]3CC[C@@]2(C)[C@@H]2C[C@H](O)[C@@H](C(C)=O)[C@H](C=O)[C@@]12C` yielded an inhibition at 10 µg/mL of 30%.
Compound `CC[C@@]1(C)CCC[C@]2(C)[C@H]3C[C@H](OC(C)=O)[C@]4(C)[C@H]5[C@H](OC)O[C@@H](C)[C@@H]5[C@@H](O)C[C@H]4[C@]3(C)CC[C@@H]12` has an inhibition at 10 µg/mL of 30%.
`CC[C@@]1(C)CCC[C@]2(C)[C@H]3C[C@H](OC(C)=O)[C@]4(C)[C@H]5[C@@H](OC)O[C@@H](C)[C@@H]5[C@@H](O)C[C@H]4[C@]3(C)CC[C@@H]12` showed an inhibition at 10 µg/mL of 30%.
With `CO[C@H]1O[C@@H](C)[C@H]2[C@H]1[C@@]1(C)[C@@H](OC(C)=O)C[C@@H]3[C@@]4(C)CCCC(C)(C)[C@@H]4CC[C@@]3(C)[C@@H]1C[C@@H]2O` the inhibition at 10 µg/mL was 30%.
Work on `CC(=O)O[C@H]1C[C@H]2[C@]3(C)CC[C@H]4C(C)(C)CCC[C@]4(C)[C@H]3C[C@H](OC(C)=O)[C@]2(C)[C@@H](C=O)[C@@H]1C(C)=O` yielded an inhibition at 10 µg/mL of 30%.
Work on `CO[C@@](C(=O)O[C@H]1C[C@H]2[C@]3(C)CC[C@H]4C(C)(C)CCC[C@]4(C)[C@H]3C[C@H](OC(C)=O)[C@]2(C)[C@@H](C=O)[C@@H]1C(C)=O)(c1ccccc1)C(F)(F)F` yielded an inhibition at 10 µg/mL of 30%.
With `CC(=O)O[C@H]1C[C@@H]2[C@@]3(C)CCCC(C)(C)[C@@H]3CC[C@@]2(C)[C@@H]2C[C@H](O)[C@@H](C(C)=O)[C@H](O)[C@@]12C` the inhibition at 10 µg/mL was 30%.
With `CO[C@@H]1O[C@@H](C)[C@H]2[C@H]1[C@@]1(C)[C@@H](OC(C)=O)C[C@@H]3[C@@]4(C)CCCC(C)(C)[C@@H]4CC[C@@]3(C)[C@@H]1C[C@@H]2O` the inhibition at 10 µg/mL was 30%.
Compound `CO[C@](C(=O)O[C@H]1C[C@H]2[C@]3(C)CC[C@H]4C(C)(C)CCC[C@]4(C)[C@H]3C[C@H](OC(C)=O)[C@]2(C)[C@@H](C=O)[C@@H]1C(C)=O)(c1ccccc1)C(F)(F)F` has an inhibition at 10 µg/mL of 30%.
With `CC[C@@]1(C)CCC[C@]2(C)[C@H]3C[C@H](OC(C)=O)[C@]4(C)[C@@H]5[C@H]([C@H](C)O[C@H]5O)[C@@H](O)C[C@H]4[C@]3(C)CC[C@@H]12` the inhibition at 10 µg/mL was 30%.
